How the values were obtained:
[1] = target: T1, Sphingomyelin phosphodiesterase (Homo sapiens, UniProt P17405); experiment: Inhibition of acid sphingomyelinase in human HuH7 cell lysate using NBD-sphingomyelin as substrate after 30 mins by TLC based fluorescence assay
T1 sequence (P17405 whole entry): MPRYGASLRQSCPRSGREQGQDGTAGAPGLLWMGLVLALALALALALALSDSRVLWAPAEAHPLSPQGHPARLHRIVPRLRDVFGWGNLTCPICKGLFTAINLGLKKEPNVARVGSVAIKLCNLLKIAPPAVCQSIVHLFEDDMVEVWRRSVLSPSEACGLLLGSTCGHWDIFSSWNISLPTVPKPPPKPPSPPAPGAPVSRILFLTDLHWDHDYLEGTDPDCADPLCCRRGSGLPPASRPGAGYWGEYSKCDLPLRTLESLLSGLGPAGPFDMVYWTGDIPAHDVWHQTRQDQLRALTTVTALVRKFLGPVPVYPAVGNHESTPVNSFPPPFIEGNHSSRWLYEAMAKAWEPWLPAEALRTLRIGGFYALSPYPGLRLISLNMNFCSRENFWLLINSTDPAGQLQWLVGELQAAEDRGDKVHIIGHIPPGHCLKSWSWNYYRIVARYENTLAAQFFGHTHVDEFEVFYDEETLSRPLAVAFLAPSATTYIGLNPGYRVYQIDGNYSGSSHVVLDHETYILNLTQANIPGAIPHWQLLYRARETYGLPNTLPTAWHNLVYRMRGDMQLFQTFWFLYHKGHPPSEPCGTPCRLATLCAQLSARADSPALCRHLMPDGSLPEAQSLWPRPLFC

[2] = target: T2, Sphingomyelin phosphodiesterase (Mus musculus) (UniProt Q04519); experiment: Inhibition of acid sphingomyelinase in mouse NIH/3T3 cells assessed as ceramide levels at 5 uM after 20 hrs by LC-MS/MS analysis relative to control; assay type: cell-based
T2 sequence (whole entry): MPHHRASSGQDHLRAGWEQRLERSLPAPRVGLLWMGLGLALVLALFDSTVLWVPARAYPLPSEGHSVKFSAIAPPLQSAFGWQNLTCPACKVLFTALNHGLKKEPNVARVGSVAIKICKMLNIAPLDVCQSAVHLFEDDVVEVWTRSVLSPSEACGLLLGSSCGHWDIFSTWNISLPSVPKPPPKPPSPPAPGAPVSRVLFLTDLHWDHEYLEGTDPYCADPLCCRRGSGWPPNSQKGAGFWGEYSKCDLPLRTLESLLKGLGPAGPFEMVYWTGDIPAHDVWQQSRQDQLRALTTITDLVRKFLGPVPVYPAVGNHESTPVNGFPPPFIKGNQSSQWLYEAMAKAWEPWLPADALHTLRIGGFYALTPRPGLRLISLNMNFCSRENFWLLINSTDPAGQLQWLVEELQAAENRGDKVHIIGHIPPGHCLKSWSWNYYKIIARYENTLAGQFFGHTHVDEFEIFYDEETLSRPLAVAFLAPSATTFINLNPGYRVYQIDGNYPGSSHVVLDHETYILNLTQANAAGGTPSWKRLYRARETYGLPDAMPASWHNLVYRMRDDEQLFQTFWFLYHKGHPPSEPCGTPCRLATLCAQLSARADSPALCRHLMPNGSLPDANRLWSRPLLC
Procedure, shortened: (§1)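 NIH3T3 cells in DMEM with 10% FBS, 37 °C, 5% CO₂; at 90% confluence given fresh medium plus inhibitor (5, 10, 20 µM) for 20 h; total ceramides and sphingomyelin quantified by LC-MS-MS versus untreated control; mean ± SD of three independent experiments, Student's t-test.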

[3] = target: T2, Sphingomyelin phosphodiesterase (Mus musculus); experiment: Inhibition of acid sphingomyelinase in mouse NIH/3T3 cells assessed as decrease in ceramide levels after 20 hrs by LC-MS/MS analysis; assay type: cell-based; procedure, shortened: as §1
[4] = target: T2, Sphingomyelin phosphodiesterase (Mus musculus); experiment: Inhibition of acid sphingomyelinase in mouse NIH/3T3 cells assessed as increase in […] level at 5 uM after 20 hrs by LC-MS/MS analysis relative to control; assay type: cell-based; parameters: scale not given: the % may be the effect or the level left; procedure, shortened: as §1
NIH3T3 [5] = experiment: Cytoprotective activity against UV-induced apoptosis in mouse NIH/3T3 cells assessed as viable cells at 20 uM preincubated for 20 hrs followed by UV irradiation for 5 mins and measured after 24 hrs by flow cytometric analysis (reference value: 12.6%); assay type: functional; conditions: NIH3T3, light or radiation study, read-out: Activity
NIH3T3 [6] = experiment: Cytoprotective activity against UV-induced apoptosis in mouse NIH/3T3 cells assessed as late apoptotic cells at 20 uM preincubated for 20 hrs followed by UV irradiation for 5 mins and measured after 24 hrs by flow cytometric analysis (reference value: 6.4%); assay type: functional
NIH3T3 [7] = experiment: Cytoprotective activity against UV-induced apoptosis in mouse NIH/3T3 cells assessed as viable cells at 40 uM preincubated for 20 hrs followed by UV irradiation for 5 mins and measured after 24 hrs by flow cytometric analysis (reference value: 12.6%); assay type: functional; conditions: NIH3T3, light or radiation study, read-out: Activity
NIH3T3 [8] = experiment: Cytoprotective activity against UV-induced apoptosis in mouse NIH/3T3 cells assessed as early apoptotic cells at 40 uM preincubated for 20 hrs followed by UV irradiation for 5 mins and measured after 24 hrs by flow cytometric analysis (reference value: 79.5%); assay type: functional
NIH3T3 [9] = experiment: Cytoprotective activity against UV-induced apoptosis in mouse NIH/3T3 cells assessed as necrotic cells at 40 uM preincubated for 20 hrs followed by UV irradiation for 5 mins and measured after 24 hrs by flow cytometric analysis (reference value: 1.5%); assay type: functional
NIH3T3 [10] = experiment: Cytoprotective activity against UV-induced apoptosis in mouse NIH/3T3 cells assessed as late apoptotic cells at 60 uM preincubated for 20 hrs followed by UV irradiation for 5 mins and measured after 24 hrs by flow cytometric analysis (reference value: 6.4%); assay type: functional
NIH3T3 [11] = experiment: Cytotoxicity against mouse NIH/3T3 cells after 24 hrs by MTT assay; assay type: cell-based; conditions: NIH3T3, 24 h
NIH3T3 [12] = experiment: Cytoprotective activity against UV-induced apoptosis in mouse NIH/3T3 cells assessed as necrotic cells preincubated for 20 hrs followed by UV irradiation for 5 mins and measured after 24 hrs by flow cytometric analysis; assay type: functional, cell-based
Procedure, shortened: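 NIH3T3 cells grown in DMEM plus 10% FBS at 37 °C and 5% CO₂, seeded in 6-well plates and left overnight. Inhibitor (0–60 µM, DMSO solvent) added for 20 h. Medium replaced, then UV at peak 315 nm, 0.29 mW/cm² for 5 min. Cells kept with inhibitor 24 h more before flow cytometry by quadrant regions. Untreated, unirradiated cells served as control. Three independent experiments.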

[13] = target: T2, Sphingomyelin phosphodiesterase (Mus musculus); experiment: Inhibition of UV-induced ceramide production in mouse NIH/3T3 cells by LC-MS/MS analysis; assay type: cell-based
Procedure, shortened: (§2)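 Ceramide in the UV-apoptosis setup: NIH3T3 cells pretreated with inhibitor 20 h, UV 315 nm 0.29 mW/cm² 5 min, further 24 h with inhibitor; ceramide quantified (pmol/mg) by LC-MS-MS; amitriptyline as positive control; mean ± SD of three independent experiments.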

[14] = target: T2, Sphingomyelin phosphodiesterase (Mus musculus); experiment: Inhibition of UV-induced ceramide production in mouse NIH/3T3 cells assessed as ceramide level at 50 uM by LC-MS/MS analysis (reference value: 107.686 pmol/mg); assay type: cell-based; procedure, shortened: as §2

## CCCCCCCCCCOc1cc(C(=O)NO)ccc1OC
[1]
  IC50: 0.48 µM
[2]
  inhibition: 26.1%
[3]
  inhibition: Dose-dependent effect
[4]
  Activity: 31.9%
NIH3T3 [5]
  viability at 20 µM: 54.7%
NIH3T3 [6]
  Activity: 8.4%
NIH3T3 [7]
  viability at 40 µM: 50.9%
NIH3T3 [8]
  Activity: 41.1%
NIH3T3 [9]
  Activity: 0.1%
NIH3T3 [10]
  Activity: 7.5%
NIH3T3 [11]
  IC50: 51.4 µM
NIH3T3 [12]
  Activity: Dose-dependent effect
[13]
  inhibition: Dose-dependent effect
[14]
  Activity: 106 pmol/mg
